From ChEMBL document CHEMBL3769317, “Aminothiazoles as Potent and Selective Sirt2 Inhibitors: A Structure-Activity Relationship Study” (J Med Chem, 2016)

What was measured:
[1] = target: T1, NAD-dependent protein deacetylase sirtuin-1 (Homo sapiens) (UniProt Q96EB6); experiment: Inhibition of GST-tagged human SIRT1 (133 to 747 amino acids) using ZMAL as substrate at 200 uM after 4 hrs by fluorescence-based microplate reader method
T1 sequence (whole entry): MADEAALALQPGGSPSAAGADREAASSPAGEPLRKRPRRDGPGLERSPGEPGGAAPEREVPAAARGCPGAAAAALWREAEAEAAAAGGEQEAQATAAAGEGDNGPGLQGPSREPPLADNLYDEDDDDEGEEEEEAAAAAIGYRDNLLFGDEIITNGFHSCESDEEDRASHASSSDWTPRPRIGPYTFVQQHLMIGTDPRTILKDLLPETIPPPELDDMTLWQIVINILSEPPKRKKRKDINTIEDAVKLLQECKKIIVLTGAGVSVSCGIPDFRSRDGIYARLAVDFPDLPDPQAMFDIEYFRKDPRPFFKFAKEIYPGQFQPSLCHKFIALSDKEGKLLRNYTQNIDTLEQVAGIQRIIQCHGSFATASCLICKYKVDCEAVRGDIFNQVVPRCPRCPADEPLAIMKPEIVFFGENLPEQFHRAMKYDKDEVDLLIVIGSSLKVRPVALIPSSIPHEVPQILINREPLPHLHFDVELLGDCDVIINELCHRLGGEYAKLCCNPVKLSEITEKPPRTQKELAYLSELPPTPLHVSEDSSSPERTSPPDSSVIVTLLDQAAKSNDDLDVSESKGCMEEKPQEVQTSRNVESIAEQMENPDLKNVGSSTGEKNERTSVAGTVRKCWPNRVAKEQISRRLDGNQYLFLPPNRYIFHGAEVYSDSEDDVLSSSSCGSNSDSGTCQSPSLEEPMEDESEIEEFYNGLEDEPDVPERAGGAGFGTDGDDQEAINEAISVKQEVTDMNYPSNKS

[2] = target: T2, NAD-dependent protein deacetylase sirtuin-2 (Homo sapiens) (UniProt Q8IXJ6); experiment: Inhibition of N-terminal his6-tagged human SIRT2 (25 to 389 amino acids) using ZMAL as substrate at 50 uM after 4 hrs by fluorescence-based microplate reader method
T2 sequence (whole entry): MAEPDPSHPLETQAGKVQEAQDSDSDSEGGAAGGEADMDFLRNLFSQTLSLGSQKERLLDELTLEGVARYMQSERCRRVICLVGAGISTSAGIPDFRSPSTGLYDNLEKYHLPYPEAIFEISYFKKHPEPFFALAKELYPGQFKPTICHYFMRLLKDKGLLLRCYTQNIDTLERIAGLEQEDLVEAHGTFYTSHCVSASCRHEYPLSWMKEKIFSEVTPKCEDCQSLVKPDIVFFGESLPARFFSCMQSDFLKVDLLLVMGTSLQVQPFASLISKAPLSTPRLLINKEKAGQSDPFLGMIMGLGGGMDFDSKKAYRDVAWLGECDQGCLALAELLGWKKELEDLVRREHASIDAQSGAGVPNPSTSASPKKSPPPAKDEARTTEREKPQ
Method in brief: (§1)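 Fluorogenic deacetylation assay: hSirt1 133-747 or hSirt2 25-389 in 50 mM Tris, 137 mM NaCl, 2.7 mM KCl, pH 8.0, with NAD+ 500 µM and ZMAL (Cbz-Lys(acetyl)-AMC) 10,5 µM final, inhibitor in DMSO (5% v/v final). Control conversion kept near 15-30%. 4 h at 37 °C, then trypsin/nicotinamide stop for 20 min at 37 °C. Fluorescence read at 390/460 nm. % inhibition taken against no-inhibitor controls. At least duplicates.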

[3] = target: T3, NAD-dependent protein deacetylase sirtuin-2 (Homo sapiens, UniProt Q8IXJ6); experiment: Inhibition of N-terminal his6-tagged human SIRT2 (25 to 389 amino acids) using ZMAL as substrate after 4 hrs by fluorescence-based microplate reader method
T3 sequence (Q8IXJ6 whole entry): T2 sequence (whole entry)

[4] = target: T2, NAD-dependent protein deacetylase sirtuin-2 (Homo sapiens); experiment: Inhibition of N-terminal his6-tagged human SIRT2 (25 to 389 amino acids) using ZMAL as substrate at 250 uM after 4 hrs by fluorescence-based microplate reader method; method in brief: as §1
[5] = target: T2, NAD-dependent protein deacetylase sirtuin-2 (Homo sapiens); experiment: Inhibition of N-terminal his6-tagged human SIRT2 (25 to 389 amino acids) using ZMAL as substrate at 500 uM after 4 hrs by fluorescence-based microplate reader method; method in brief: as §1
[6] = target: T2, NAD-dependent protein deacetylase sirtuin-2 (Homo sapiens); experiment: Inhibition of N-terminal his6-tagged human SIRT2 (25 to 389 amino acids) using ZMAL as substrate at 10 uM after 4 hrs by fluorescence-based microplate reader method; method in brief: as §1

Row | SMILES | inhibition [1] [%] | inhibition [2] [%] | IC50 [3] [µM] | also measured
1 | Nc1ccccc1SCC(=O)Nc1ncc(Cc2cccc3ccccc23)s1 | < 10 | 36 |  | 
2 | CCc1cc(CC)nc(SC(C)C(=O)Nc2ncc(Cc3ccc(OC)cc3)s2)n1 (racemic) | 18 | 40 |  | 
3 | O=C(CSc1ccc(Cl)cc1)Nc1ncc(Cc2cccc3ccccc23)s1 | < 10 | < 10 |  | 
4 | Cc1cc(C)cc(SCC(=O)Nc2ncc(Cc3cccc4ccccc34)s2)c1 | 16 |  | 207 | 
5 | CCc1cc(CC)nc(SCC(=O)Nc2ncc(Cc3ccc(Cl)cc3)s2)n1 | 18 | 38 |  | 
6 | O=C(CSc1cccc(O)c1)Nc1ncc(Cc2cccc3ccccc23)s1 | < 10 |  | 143 | 
7 | COc1ccc(Cc2cnc(NC(=O)C(C)Sc3nc(C)cc(C)n3)s2)cc1 (racemic) | 27 |  | 14.6 | 
8 | CC(=O)Nc1ncc(Cc2cccc3ccccc23)s1 | < 10 | < 10 |  | inhibition [5]: 84%
9 | Cc1cc(C)nc(SC(C)C(=O)Nc2ncc(Cc3cccc4ccc(Cl)cc34)s2)n1 (racemic) | < 10 |  | 0.54 | 
10 | O=C(CSc1ncccn1)Nc1ncc(Cc2ccccc2)s1 | 12 |  |  | 
11 | CCc1cc(CC)nc(SCC(=O)Nc2ncc(Cc3ccc(OC)cc3)s2)n1 | 17 | 48 |  | 
12 | CC(Sc1ncccn1)C(=O)Nc1ncc(Cc2cccc3ccccc23)s1 (racemic) | 21 |  | 1.92 | 
13 | O=C(CSc1ncccn1)Nc1ncc(Cc2cccc3ccccc23)s1 | 17 |  | 2.34 | 
14 | Nc1cc(N)nc(SCC(=O)Nc2ncc(Cc3cccc4ccccc34)s2)n1 | < 10 | 25 |  | 
15 | NC(=O)c1ccc[n+](CC(=O)Nc2ncc(Cc3cccc4ccccc34)s2)c1 | 39 |  | 289 | 
16 | CCc1cc(CC)nc(SCC(=O)Nc2ncc(Cc3cccc4ccccc34)s2)n1 | < 10 |  | 45.6 | 
17 | CCc1cc(CC)nc(SCC(=O)Nc2ncc(Cc3cccc(C)c3)s2)n1 | < 10 | < 10 |  | 
18 | CCCc1cc(O)nc(SCC(=O)Nc2ncc(Cc3cccc4ccccc34)s2)n1 | 22 |  | 127 | 
19 | Cc1ccccc1Cc1cnc(NC(=O)CSc2ncccn2)s1 | 11 | < 10 |  | 
20 | CCC(Sc1nc(C)cc(C)n1)C(=O)Nc1ncc(Cc2cccc3ccc(Cl)cc23)s1 (racemic) | < 10 |  | 0.32 | 
21 | O=C(CSc1nc(-c2ccccc2)cc(-c2ccccc2)n1)Nc1ncc(Cc2ccc(Cl)cc2)s1 | 11 | 46 |  | 
22 | CC(=O)Nc1ncc(C)s1 | < 10 | < 10 |  | 
23 | COc1ccc(Cc2cnc(NC(=O)/C=C/c3ccco3)s2)cc1 | 28 | 18 |  | 
24 | CCCCCC(=O)Nc1ncc(Cc2cccc3ccccc23)s1 | < 10 | 48 |  | inhibition [6]: < 10%; inhibition [5]: 77%

Further lines, with some results ahead:

Row | inhibition [1] [%] | inhibition [2] [%] | IC50 [3] [µM] | SMILES | also measured
25 | 14 |  | 33 | Cc1cc(C)nc(SC(C)C(=O)Nc2ncc(Cc3ccc(-c4ccccc4)cc3)s2)n1 (racemic) | 
26 | < 10 |  | 9.77 | Cc1cc(C)nc(S[C@H](C)C(=O)Nc2ncc(Cc3cccc4ccccc34)s2)n1 | 
27 | < 10 |  | 3.4 | Cc1cc(C)nc(SCC(=O)Nc2ncc(Cc3ccc(Cl)cc3)s2)n1 | 
28 | < 10 |  | 30.9 | Cc1cc(C)nc(SCC(=O)Nc2nnc(Cc3ccc(Cl)cc3)s2)n1 | 
29 | < 10 |  | 0.26 | Cc1cc(C)nc(S[C@@H](C)C(=O)Nc2ncc(Cc3cccc4ccccc34)s2)n1 | 
30 | 18 |  | 1.64 | Cc1cccc(Cc2cnc(NC(=O)CSc3nc(C)cc(C)n3)s2)c1 | 
31 | < 10 |  |  | Cc1cc(C)nc(SCC(=O)Nc2ncc(C)s2)n1 | inhibition [4]: 24%
32 | 23 | 35 |  | Cc1cc(C)nc(SCC(=O)Nc2nc(-c3ccc4ccccc4c3)cs2)n1 | 
33 | < 10 |  |  | Cc1cc(C)nc(SCC(=O)Nc2ncc(Cc3ccc4ccccc4c3)s2)n1 | 
34 | < 10 |  | 0.31 | Cc1cc(C)nc(SCC(=O)Nc2ncc(Cc3c(C)ccc4ccccc34)s2)n1 | 
35 | < 10 |  | 1.33 | CCOc1cccc(Cc2cnc(NC(=O)CSc3nc(C)cc(C)n3)s2)c1 | 
36 | < 10 |  | 1.89 | Cc1cc(C)nc(SCC(=O)Nc2nnc(Cc3cccc4ccccc34)s2)n1 | 
37 | 16 |  | 4.72 | Cc1ccc(Cc2cnc(NC(=O)CSc3nc(C)cc(C)n3)s2)cc1 | 
38 | 29 |  | 164 | Cc1cc(C)nc(SCC(=O)Nc2ncc(Cc3ccc(-c4ccccc4)cc3)s2)n1 | 
39 | < 10 |  | 15 | Cc1nc(SCC(=O)Nc2ncc(Cc3cccc4ccccc34)s2)nc(C)c1C | 
40 | < 10 | 18 |  | Cc1cc(C)nc(SCC(=O)Nc2nnc(Cc3ccccc3)s2)n1 | 
41 | < 10 | 48 |  | COc1ccc(Cc2cnc(NC(=O)CSc3nc(C)cc(C)n3)s2)cc1 | 

Row | inhibition [1] [%] | inhibition [2] [%] | IC50 [3] [µM] | SMILES | also measured
42 | < 10 |  | 1.45 | Cc1ccnc(SCC(=O)Nc2ncc(Cc3cccc4ccccc34)s2)n1 | 
43 | 35 |  | 0.54 | CCC(Sc1nc(C)cc(C)n1)C(=O)Nc1ncc(Cc2cccc3ccccc23)s1 (racemic) | 
44 | 17 |  | 0.42 | Cc1cc(C)nc(SC(C)C(=O)Nc2ncc(Cc3cccc4ccccc34)s2)n1 (racemic) | 
45 | 14 | 52 |  | Cc1cc(C)nc(SCC(=O)Nc2ncc(Cc3ccccc3C)s2)n1 | 
46 | < 10 |  | 0.21 | Cc1cc(C)nc(SCC(=O)Nc2ncc(Cc3cccc4ccc(Br)cc34)s2)n1 | 
47 | < 10 |  | 19.9 | O=C(CSc1nnc(-c2ccccc2)c(-c2ccccc2)n1)Nc1nnc(-c2ccccc2)s1 | 
48 | < 10 | 20 |  | Cc1cc(C)nc(SCC(=O)Nc2nnc(-c3ccccc3)s2)n1 | 
49 | < 10 |  | > 100 | Cc1cc(C)nc(SCC(=O)N(C)c2ncc(Cc3cccc4ccccc34)s2)n1 | 
50 | 12 |  | 503 | Cc1cc(C)nc(SCC(=O)Nc2nnc(C(F)(F)F)s2)n1 | 
51 | 10 | 31 |  | CCc1cc(CC)nc(SCC(=O)Nc2ncc(Cc3ccc(-c4ccccc4)cc3)s2)n1 | 
52 | 16 |  | 77.8 | CCOc1ccc2nc(NC(=O)CSc3nc(C)cc(C)n3)sc2c1 | 
53 | < 10 |  | 33 | Cc1cc(C)nc(SCC(=O)Nc2ncc(C(=O)Nc3cccc4ccccc34)s2)n1 | 
54 | < 10 | < 10 |  | Cc1cc(C)nc(SCC(N)=O)n1 | 
55 | 20 |  | 0.48 | Cc1cc(C)nc(SCC(=O)Nc2ncc(Cc3cccc4cc(Cl)ccc34)s2)n1 | 
56 | < 10 |  | 168 | Cc1cc(C)nc(SCC(=O)Nc2nnc(Cc3ccc(Br)cc3)s2)n1 | 
57 | < 10 | < 10 |  | Cc1cc(C)nc(SCC(=O)Nc2nnc(C)s2)n1 | 
58 | < 10 | 35 |  | Cc1cc(O)nc(SCC(=O)Nc2ncc(Cc3cccc4ccccc34)s2)n1 | 
